Compound activity as filed in PubChem.
m5-HT2A agonist – agonists of mouse serotonin 5-HT2A receptor (HTR2A); CHO-K1 mHTR2A beta-arrestin complementation, luminescence; percent of 30 µM serotonin response; AID 624169; 0.66% of 360,000 active; P35363; activation, % at 7.6 µM;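 active means activation above a run cutoff, the mean activation of all tested compounds plus 3 SD, cut at about 14% in these data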
Arr AP2 block – human beta-arrestin and AP2 interaction inhibition | FITC-arrestin peptide / GST-AP2 beads, flow cytometry; AP2 beta2 appendage carries R879A mutation | inhibition, % at 10 µM | 0.31% of 340,000 active;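 active means inhibition above a set limit, near 3 SD of compounds lacking own fluorescence, cut at about 54% in these data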
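System: GST-tagged AP2 beta2-adaptin appendage (R879A) on 4 µm glutathione beads / Reagent: FITC-arrestin peptide, 50 nM / Detection: HyperCyt-sampled flow cytometry, FL1 channel, ex 488/em 535 nm / Timing: 12 min plus 1 h, RT / Buffer or medium: PBS plus Tween 20 (0.05%) and BSA (0.1%)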
PfM18AAP inh – PfM18AAP enzyme inhibition | recombinant PfM18AAP, H-Glu-NHMec fluorogenic cleavage | inhibition, % at 7.35 µM | 1.2% of 290,000 active | AID 1822;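 active means inhibition above the campaign mean inhibition over all tested compounds plus 3 SD, cut at about 28% in these data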
CendR NRP1 mod – NRP-1/CendR interaction modulation. O14786. FAM-RPARPAR peptide binding to NRP-1, fluorescence polarization. inhibition, % at 25 µM. 0.85% of 360,000 active;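 active means inhibition or corrected inhibition above about 18%, plus a signal ratio from 0.5 to 1.5, limit read from the data, passing the limit was not always enough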
HGIII-sPLA2 inh – Inhibits HGIII-sPLA2 liposome hydrolysis, primary screen | Q9NZ20 | QFRET BODIPY PC-A2 liposome hydrolysis, fluorescence | inhibition, % at 12.2 µM | 0.56% of 370,000 active | AID 743126;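 active means inhibition above mean plus 3 SD of compounds lying within the high and low control bounds, cut at about 19% in these data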
Target sequence (Q9NZ20 whole entry, looked up): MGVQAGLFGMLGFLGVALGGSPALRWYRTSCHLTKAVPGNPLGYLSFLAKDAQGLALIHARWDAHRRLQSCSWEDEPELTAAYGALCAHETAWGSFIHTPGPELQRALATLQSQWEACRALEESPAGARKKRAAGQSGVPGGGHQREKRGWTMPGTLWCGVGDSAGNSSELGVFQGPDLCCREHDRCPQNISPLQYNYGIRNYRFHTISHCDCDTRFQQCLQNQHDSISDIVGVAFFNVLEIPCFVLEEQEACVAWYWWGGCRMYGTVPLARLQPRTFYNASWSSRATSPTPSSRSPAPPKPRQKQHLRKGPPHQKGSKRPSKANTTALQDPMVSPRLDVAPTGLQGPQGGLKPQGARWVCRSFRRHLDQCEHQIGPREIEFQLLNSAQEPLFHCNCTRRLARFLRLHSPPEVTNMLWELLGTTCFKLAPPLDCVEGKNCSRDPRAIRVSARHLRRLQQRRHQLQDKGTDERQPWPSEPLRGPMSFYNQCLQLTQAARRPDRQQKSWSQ
Hep lipid drop – modulators of hepatic lipid droplet formation; AML12 mouse hepatocytes, oleate lipid droplets, BODIPY imaging; inhibition, % at 6.5 µM; 0.4% of 240,000 active; AID 1656;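 active means lipid droplet intensity inhibited by at least 50%, with more than 500 cells counted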
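Material: mouse AML12 hepatocyte cell line, fixed after treatment; Timing: compound with oleate, overnight; Technique: high-content imaging of BODIPY-stained droplets and DAPI nuclei; Probe or stimulus: oleate, 100 µM final; Dosing: compound at 6.5 µM only.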
Hep lipid conf – confirmation of inhibitors of hepatic lipid droplet formation; shares compounds with Hep lipid drop; AML12 mouse hepatocytes, BODIPY lipid droplet imaging; droplets induced with 100 µM oleic acid; 65% of 870 active; inhibition, % at 5.2 µM;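 active means inhibition of lipid droplet metric at least 50%, with more than 300 cells in each of four replicates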
AML12 tox img – counter-screen for cytotoxicity in AML12 mouse hepatocytes. shares compounds with Hep lipid drop. DAPI nuclear morphology cytotoxicity imaging; active compounds read high; cells fed 100 µM oleate overnight. z-score at 5 µM. 3% of 870 active; in the data active means z-score above about 6.3;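 further: compound exposure lasted overnight at 37 °C before fixation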
AML12 tox ATP – confirmation of cytotoxicity in AML12 mouse hepatocytes. shares compounds with Hep lipid drop. AML12 mouse hepatocyte viability, ATP luminescence; cells loaded with 100 µM oleic acid. cytotoxicity, % at 50 µM. 530 tested, under 10 active;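 active means cytotoxicity above 50% in each of four replicates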;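 further: compound exposure lasted overnight at 37 °C before the ATP read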
A number is an active result. Most compounds without a hit are left out; they make up all but 3.3% or so of the library.

Screening O=C(O)CC1(CC(=O)Nc2ccc3c(c2)C(=O)OC3)CCCCC1 returned m5-HT2A agonist inactive, Arr AP2 block inactive, PfM18AAP inh inactive, CendR NRP1 mod inactive, HGIII-sPLA2 inh inactive and Hep lipid drop inactive.
Screening O=S(=O)(Nc1cccc(Cl)c1)c1cccc(-n2cnnn2)c1 returned m5-HT2A agonist inactive, Arr AP2 block inactive, CendR NRP1 mod 20 and HGIII-sPLA2 inh inactive.
For Cn1c(=O)c2[nH]c(-c3ccccc3)nc2n(C)c1=O the results were PfM18AAP inh inactive and Hep lipid drop inactive.
Screening Cc1cccc(C(C(=O)NC2CCCC2)N(C(=O)c2csnn2)C2CCCC2)c1 (stereo not drawn) returned m5-HT2A agonist inactive, Arr AP2 block inactive, PfM18AAP inh inactive, CendR NRP1 mod inactive, HGIII-sPLA2 inh inactive, Hep lipid drop 77, Hep lipid conf 74, AML12 tox img inactive and AML12 tox ATP inactive.
O=S1(=O)N[C@H](c2ccccc2)COc2cc(Br)ccc21 was read as HGIII-sPLA2 inh inactive.
For Cc1cc(=O)oc2cc(OCC(=O)NCCCN3CCCC3=O)ccc12 the results were m5-HT2A agonist inactive, Arr AP2 block inactive, PfM18AAP inh inactive, CendR NRP1 mod inactive, HGIII-sPLA2 inh inactive, Hep lipid drop 52, Hep lipid conf inactive and AML12 tox img inactive.
O=C(CNc1ccc2ccccc2c1)N/N=C/c1ccc(OC(=O)/C=C/c2ccco2)cc1 was read as m5-HT2A agonist inactive, Arr AP2 block inactive, PfM18AAP inh inactive, CendR NRP1 mod inactive, HGIII-sPLA2 inh inactive and Hep lipid drop inactive.
CN1CCC(N(C)C(=O)c2ccc(Cl)c(S(=O)(=O)N(C)c3ccc(Cl)cc3)c2)CC1 was read as m5-HT2A agonist inactive, Arr AP2 block inactive, CendR NRP1 mod 33.2 and HGIII-sPLA2 inh inactive.
For CC(C)OC(=O)c1ccc(NCc2cc(O)ccc2O)cc1 the results were m5-HT2A agonist inactive, Arr AP2 block inactive, CendR NRP1 mod inactive and HGIII-sPLA2 inh 22.
For CC(=O)NC(C)(c1ccccc1)c1nc(-c2cc(F)cc(F)c2)cs1 (stereo not drawn) the results were m5-HT2A agonist inactive, CendR NRP1 mod inactive and HGIII-sPLA2 inh inactive.
For CCOc1ccc(C(=O)NCCNC(=O)c2ccc(OCC)cc2)cc1 the results were m5-HT2A agonist inactive, Arr AP2 block inactive, PfM18AAP inh inactive, CendR NRP1 mod inactive, HGIII-sPLA2 inh inactive, Hep lipid drop 86, Hep lipid conf 96, AML12 tox img inactive and AML12 tox ATP inactive.
For COC(=O)C[C@@H]1C=C[C@@H](NC(=O)NC2CCCC2)[C@@H](CO)O1 the results were m5-HT2A agonist inactive, CendR NRP1 mod inactive and HGIII-sPLA2 inh inactive.
Screening C/C(=N\N=C(/N)c1nonc1N)c1ccc2c(c1)OCO2 returned m5-HT2A agonist inactive, Arr AP2 block inactive, PfM18AAP inh inactive, CendR NRP1 mod inactive, HGIII-sPLA2 inh inactive, Hep lipid drop 66, Hep lipid conf inactive and AML12 tox img inactive.
Screening C=CCN1C(=O)[C@H](CC(=O)NCCCCc2ccccc2)[C@@]2(C(=O)OCC)CCCC=C12 returned HGIII-sPLA2 inh inactive.
O=C1CC(N2CCCCCC2)C(=O)N1c1ccc2c(c1)OCO2 (stereo not drawn) was read as m5-HT2A agonist inactive, Arr AP2 block inactive, PfM18AAP inh inactive, CendR NRP1 mod inactive, HGIII-sPLA2 inh inactive and Hep lipid drop inactive.
For COC(=O)c1ccc(C(=O)N2CCCCCC2(C)C(=O)NC(C)C)cc1 (stereo not drawn) the results were m5-HT2A agonist inactive, CendR NRP1 mod inactive and HGIII-sPLA2 inh inactive.
Screening Clc1ccc(CNc2ccc(CNc3ncn[nH]3)cc2)c(Cl)c1 returned m5-HT2A agonist inactive, Arr AP2 block inactive, PfM18AAP inh 28, CendR NRP1 mod inactive, HGIII-sPLA2 inh inactive and Hep lipid drop inactive.
Screening Cc1noc(C)c1S(=O)(=O)N1CCCc2nc(-c3ccccc3)ccc21 returned HGIII-sPLA2 inh inactive.
For CCOC(=O)c1c(C)[nH]c(N=Nc2ccccc2C)c1C the results were m5-HT2A agonist inactive, Arr AP2 block inactive, PfM18AAP inh inactive, CendR NRP1 mod inactive, HGIII-sPLA2 inh inactive, Hep lipid drop 68, Hep lipid conf 106, AML12 tox img inactive and AML12 tox ATP inactive.
Screening COc1ccc(F)cc1CN1CCN(c2ncnc3scc(-c4ccccc4)c23)CC1 returned m5-HT2A agonist inactive, Arr AP2 block inactive, PfM18AAP inh inactive, CendR NRP1 mod inactive, HGIII-sPLA2 inh inactive, Hep lipid drop 56, Hep lipid conf inactive and AML12 tox img inactive.
Screening COc1ccc(N2C(=O)c3n[nH]c(C(C)C)c3C2c2ccc(C)cc2)cc1 (stereo not drawn) returned HGIII-sPLA2 inh inactive.
`Cc1ccc(SCC(=O)NNC(=O)c2ccccc2)cc1C` gave m5-HT2A agonist inactive, Arr AP2 block inactive, PfM18AAP inh inactive, CendR NRP1 mod inactive, HGIII-sPLA2 inh inactive and Hep lipid drop inactive.
Screening CC(=NNc1cc(C)c2cc(C)ccc2n1)c1ccccn1 returned HGIII-sPLA2 inh inactive.
Screening COc1ccccc1NS(=O)(=O)c1cc(NC(=O)c2cc3ccccc3oc2=O)ccc1C returned m5-HT2A agonist inactive, Arr AP2 block inactive, PfM18AAP inh inactive, CendR NRP1 mod inactive, HGIII-sPLA2 inh inactive, Hep lipid drop 58, Hep lipid conf inactive and AML12 tox img inactive.
Cc1ccc(C(=O)NCCNC(=O)c2ccc(C)nc2)cc1 was read as m5-HT2A agonist inactive, Arr AP2 block inactive, PfM18AAP inh inactive, CendR NRP1 mod inactive, HGIII-sPLA2 inh inactive, Hep lipid drop 56, Hep lipid conf 91, AML12 tox img inactive and AML12 tox ATP inactive.
